Laboratory results: ChEMBL document CHEMBL1142436, “Design and synthesis of 4-substituted indolo[3,2-e][1,2,3]triazolo[1,5-a]pyrimidine derivatives with antitumor activity” (2008)

Key:
Type in all cases: functional
[1] = tested on: CCRF-CEM; experiment: Growth inhibition of human CCRF-CEM cells after 48 hrs
How it was run: (§1)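 NCI ~60-line screen. Cells were grown in RPMI 1640 with 5% FBS and 2 mM L-glutamine and plated at 5000–40000 cells/well. After a 24 h preincubation, five drug concentrations from DMSO stocks were added for 48 h at 37 °C. Cells were TCA-fixed, stained with SRB and read at 515 nm. GI50 was taken from time-zero and control absorbances and reported as pGI50.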

[2] = tested on: HL-60; experiment: Growth inhibition of human HL60 cells after 48 hrs; details: HL-60, 48 h; how it was run: as §1
[3] = tested on: K562; experiment: Growth inhibition of human K562 cells after 48 hrs; details: K562, 48 h; how it was run: as §1
[4] = tested on: MOLT-4; experiment: Growth inhibition of human MOLT4 cells after 48 hrs; details: MOLT-4, 48 h; how it was run: as §1
[5] = Growth inhibition of human HS578T cells after 48 hrs; details: Hs-578T; how it was run: as §1
[6] = tested on: MDA-MB-435; experiment: Growth inhibition of human MDA-MB435 cells after 48 hrs; details: MDA-MB-435, 48 h; how it was run: as §1
[7] = tested on: BT-549; experiment: Growth inhibition of human BT549 cells after 48 hrs; details: BT-549, 48 h; how it was run: as §1
[8] = tested on: T47D; experiment: Growth inhibition of human T47D cells after 48 hrs
How it was run: (§2)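 NCI 60-line screen: cells in RPMI 1640 with 5% FBS and 2 mM L-glutamine, plated at 5000–40000 cells/well, grown 24 h (37 °C, 5% CO₂), then exposed to five 10-fold or ½-log dilutions (DMSO stock) for 48 h. Fixed with TCA (final 10% for adherent cells, 16% for suspension cells), then SRB stained with absorbance at 515 nm. GI50 from percentage growth relative to time-zero and control wells.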

[9] = tested on: RPMI-8226; experiment: Growth inhibition of human RPMI8226 cells after 48 hrs; details: RPMI-8226, 48 h; how it was run: as §1
[10] = tested on: SR; experiment: Growth inhibition of human SR cells after 48 hrs; how it was run: as §2
[11] = tested on: A549; experiment: Growth inhibition of human A549 cells after 48 hrs; details: A549, 48 h; how it was run: as §1
[12] = tested on: EKVX; experiment: Growth inhibition of human EKVX cells after 48 hrs; how it was run: as §1
[13] = tested on: HOP-62; experiment: Growth inhibition of human HOP62 cells after 48 hrs; details: HOP-62, 48 h; how it was run: as §1
[14] = tested on: HOP-92; experiment: Growth inhibition of human HOP92 cells after 48 hrs; details: HOP-92, 48 h; how it was run: as §1
[15] = tested on: NCI-H226; experiment: Growth inhibition of human NCI-H226 cells after 48 hrs; details: NCI-H226, 48 h; how it was run: as §1
[16] = tested on: NCI-H23; experiment: Growth inhibition of human NCI-H23 cells after 48 hrs; details: Homo sapiens, NCI-H23, 48 h; how it was run: as §1
[17] = tested on: NCI-H322M; experiment: Growth inhibition of human NCI-H322M cells after 48 hrs; how it was run: as §1
[18] = tested on: NCI-H460; experiment: Growth inhibition of human NCI-H460 cells after 48 hrs; details: NCI-H460, 48 h; how it was run: as §1
[19] = tested on: NCI-H522; experiment: Growth inhibition of human NCI-H522 cells after 48 hrs; details: NCI-H522, 48 h; how it was run: as §1
[20] = tested on: COLO 205; experiment: Growth inhibition of human COLO205 cells after 48 hrs; details: COLO 205, 48 h; how it was run: as §1
[21] = tested on: HCC 2998; experiment: Growth inhibition of human HCC2998 cells after 48 hrs; details: HCC 2998, 48 h; how it was run: as §1
[22] = tested on: HCT-116; experiment: Growth inhibition of human HCT116 cells after 48 hrs; details: HCT-116, 48 h; how it was run: as §1
[23] = tested on: HCT-15; experiment: Growth inhibition of human HCT15 cells after 48 hrs; details: HCT-15, 48 h; how it was run: as §1
[24] = tested on: HT-29; experiment: Growth inhibition of human HT29 cells after 48 hrs; details: HT-29, 48 h; how it was run: as §1
[25] = tested on: KM12; experiment: Growth inhibition of human KM12 cells after 48 hrs; details: KM12, 48 h; how it was run: as §1
[26] = tested on: SW-620; experiment: Growth inhibition of human SW620 cells after 48 hrs; details: SW-620, 48 h; how it was run: as §2
[27] = tested on: SF-268; experiment: Growth inhibition of human SF268 cells after 48 hrs; details: SF-268, 48 h; how it was run: as §1
[28] = tested on: SF-295; experiment: Growth inhibition of human SF295 cells after 48 hrs; details: SF-295, 48 h; how it was run: as §1
[29] = tested on: SF-539; experiment: Growth inhibition of human SF539 cells after 48 hrs; details: SF-539, 48 h; how it was run: as §1
[30] = tested on: SNB-19; experiment: Growth inhibition of human SNB19 cells after 48 hrs; details: SNB-19, 48 h; how it was run: as §2
[31] = tested on: SNB-75; experiment: Growth inhibition of human SNB75 cells after 48 hrs; details: SNB-75, 48 h; how it was run: as §2
[32] = tested on: U-251; experiment: Growth inhibition of human U251 cells after 48 hrs; details: U-251, 48 h; how it was run: as §2
[33] = tested on: LOX IMVI; experiment: Growth inhibition of human LOXIMVI cells after 48 hrs; how it was run: as §1
[34] = tested on: Malme-3M; experiment: Growth inhibition of human MALME3M cells after 48 hrs; how it was run: as §1
[35] = tested on: M14; experiment: Growth inhibition of human M14 cells after 48 hrs; details: M14, 48 h; how it was run: as §1
[36] = tested on: SK-MEL-2; experiment: Growth inhibition of human SK-MEL2 cells after 48 hrs; details: SK-MEL-2, 48 h; how it was run: as §1
[37] = tested on: SK-MEL-28; experiment: Growth inhibition of human SK-MEL28 cells after 48 hrs; details: SK-MEL-28, 48 h; how it was run: as §1
[38] = tested on: SK-MEL-5; experiment: Growth inhibition of human SK-MEL5 cells after 48 hrs; details: SK-MEL-5, 48 h; how it was run: as §1
[39] = tested on: UACC-257; experiment: Growth inhibition of human UACC257 cells after 48 hrs; details: UACC-257, 48 h; how it was run: as §2
[40] = tested on: UACC-62; experiment: Growth inhibition of human UACC62 cells after 48 hrs; details: UACC-62, 48 h; how it was run: as §2
[41] = tested on: IGROV-1; experiment: Growth inhibition of human IGROV1 cells after 48 hrs; details: IGROV-1, 48 h; how it was run: as §1
[42] = tested on: OVCAR-3; experiment: Growth inhibition of human OVCAR-3 cells after 48 hrs; details: OVCAR-3, 48 h; how it was run: as §1
[43] = tested on: OVCAR-4; experiment: Growth inhibition of human OVCAR4 cells after 48 hrs; details: OVCAR-4, 48 h; how it was run: as §1
[44] = tested on: OVCAR-5; experiment: Growth inhibition of human OVCAR5 cells after 48 hrs; details: OVCAR-5, 48 h; how it was run: as §1
[45] = tested on: OVCAR-8; experiment: Growth inhibition of human OVCAR8 cells after 48 hrs; details: OVCAR-8, 48 h; how it was run: as §1
[46] = tested on: SK-OV-3; experiment: Growth inhibition of human SKOV3 cells after 48 hrs; details: SK-OV-3, 48 h; how it was run: as §2
[47] = tested on: 786-0; experiment: Growth inhibition of human 786-0 cells after 48 hrs; details: 786-0, 48 h; how it was run: as §1
[48] = tested on: A498; experiment: Growth inhibition of human A498 cells after 48 hrs; details: A498, 48 h; how it was run: as §1
[49] = tested on: ACHN; experiment: Growth inhibition of human ACHN cells after 48 hrs; how it was run: as §1
[50] = tested on: CAKI-1; experiment: Growth inhibition of human CAKI1 cells after 48 hrs; details: CAKI-1, 48 h; how it was run: as §1
[51] = tested on: RXF 393; experiment: Growth inhibition of human RXF393 cells after 48 hrs; details: RXF 393, 48 h; how it was run: as §1
[52] = tested on: SN12C; experiment: Growth inhibition of human SN12C cells after 48 hrs; how it was run: as §2
[53] = tested on: TK-10; experiment: Growth inhibition of human TK10 cells after 48 hrs; details: TK-10, 48 h; how it was run: as §2
[54] = tested on: UO-31; experiment: Growth inhibition of human UO31 cells after 48 hrs; details: UO-31, 48 h; how it was run: as §2
[55] = tested on: PC-3; experiment: Growth inhibition of human PC3 cells after 48 hrs; details: PC-3, 48 h; how it was run: as §1
[56] = tested on: DU-145; experiment: Growth inhibition of human DU145 cells after 48 hrs; details: DU-145, 48 h; how it was run: as §1
[57] = tested on: MCF7; experiment: Growth inhibition of human MCF7 cells after 48 hrs; details: MCF7, 48 h; how it was run: as §1
[58] = tested on: NCI/ADR-RES; experiment: Growth inhibition of human NCI/ADR-RES cells after 48 hrs; how it was run: as §1
[59] = tested on: MDA-MB-231; experiment: Growth inhibition of human MDA-MB-231 cells after 48 hrs; details: MDA-MB-231, 48 h; how it was run: as §1

GI50 [1]: > 100 µM
GI50 [2]: > 100 µM
GI50 [3]: > 100 µM
GI50 [4]: > 100 µM
GI50 [6]: > 100 µM
GI50 [7]: > 100 µM
GI50 [8]: > 100 µM
GI50 [9]: > 100 µM
GI50 [11]: > 100 µM
GI50 [15]: > 100 µM
GI50 [16]: > 100 µM
GI50 [17]: > 100 µM
GI50 [18]: > 100 µM
GI50 [19]: > 100 µM
GI50 [20]: > 100 µM
GI50 [21]: > 100 µM
GI50 [22]: > 100 µM
GI50 [23]: > 100 µM
GI50 [24]: > 100 µM
GI50 [26]: > 100 µM
GI50 [32]: > 100 µM
GI50 [36]: > 100 µM
GI50 [37]: > 100 µM
GI50 [38]: > 100 µM
GI50 [42]: > 100 µM
GI50 [43]: > 100 µM
GI50 [44]: > 100 µM
GI50 [45]: > 100 µM
GI50 [46]: > 100 µM
GI50 [47]: > 100 µM
GI50 [49]: > 100 µM
GI50 [55]: 30.2 µM
GI50 [56]: > 100 µM
GI50 [57]: > 100 µM
GI50 [59]: > 100 µM
Structure (SMILES): COC(=O)C(Cc1c[nH]cn1)NC(=O)CNC(=O)CCCn1c(=O)c2c3ccccc3n(C)c2n2nnc(-c3ccccc3)c12 (centres undefined)
GI50 [5]: > 100 µM
GI50 [10]: > 100 µM
GI50 [12]: > 100 µM
GI50 [13]: > 100 µM
GI50 [14]: > 100 µM
GI50 [25]: > 100 µM
GI50 [27]: > 100 µM
GI50 [28]: > 100 µM
GI50 [29]: > 100 µM
GI50 [30]: > 100 µM
GI50 [31]: > 100 µM
GI50 [33]: > 100 µM
GI50 [34]: > 100 µM
GI50 [35]: > 100 µM
GI50 [39]: > 100 µM
GI50 [40]: > 100 µM
GI50 [41]: 72.4 µM
GI50 [48]: > 100 µM
GI50 [50]: > 100 µM
GI50 [51]: > 100 µM
GI50 [52]: > 100 µM
GI50 [53]: > 100 µM
GI50 [54]: > 100 µM
GI50 [58]: > 100 µM
